Calls of active or inactive are those of the source.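 How the source made its calls, unless noted: active means a full or partial loss of lipid-probe fluorescence in the fish gall bladder, intestine or both, judged by eye; inactive means no fluorescence loss, or compound toxic to the fish.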
Legend:
[1] = inhibitors of TNFa-induced NFkB p65 translocation, primary screen, imaging, HUVEC, MLSMR starter and 10KST1 sets (AID 438;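 active means inhibition above 20% together with a positive visual image hit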;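 further: compound added about 3h40 before a 20 min TNFalpha stimulation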;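 on inhibition: signal is the nuclear over cytoplasmic p65 intensity ratio per well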); settings: HUVEC TNFa-induced p65 nuclear translocation; cell count: measured here: nuclei count (cytotoxicity indicator), at 2.08 µM; inhibition: at 2 µM, stronger effect = higher value, 0% TNFa-plus-vehicle, 100% no-TNFa wells
[2] = endothelial E-selectin expression blockers – imaging, HUVEC, immunofluorescence, MLSMR starter and 10KST1 sets, primary screen (AID 487;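 active means visually confirmed hit in the image check and inhibition above 20%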;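 on inhibition: signal is fraction of cell area covered by stained E-selectin grains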;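 on nuclei count: 100% = median nuclei count of all wells on the same plate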); settings: HUVEC TNFalpha-induced E-selectin immunofluorescence imaging, at 2 µM; inhibition: stronger effect = higher value; nuclei count: measured here: cell number, toxicity
[3] = Primary imaging screen for DUSP6 inhibitors that restore phospho-Erk in transfected HeLa cells, chemical complementation (AID 609;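 active means compounds giving at least 50% inhibition in the cell-based MKP-3 phosphatase rescue imaging test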;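 on inhibition: phospho-Erk level distribution per well compared with pooled transfected vehicle control wells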); settings: HeLa MKP-3 transfected, phospho-Erk imaging KS statistic, at 10 µM, cells stimulated with TPA for 15 min
[4] = biological target: Dual specificity protein phosphatase 6 (Homo sapiens) (UniProt Q16828); experiment: as above; settings: HeLa MKP-3 transfected, phospho-Erk imaging KS statistic; at 10 µM; stronger effect = higher value; cells stimulated with TPA for 15 min
Chain of Dual specificity protein phosphatase 6 (Homo sapiens) (Q16828 whole entry, looked up): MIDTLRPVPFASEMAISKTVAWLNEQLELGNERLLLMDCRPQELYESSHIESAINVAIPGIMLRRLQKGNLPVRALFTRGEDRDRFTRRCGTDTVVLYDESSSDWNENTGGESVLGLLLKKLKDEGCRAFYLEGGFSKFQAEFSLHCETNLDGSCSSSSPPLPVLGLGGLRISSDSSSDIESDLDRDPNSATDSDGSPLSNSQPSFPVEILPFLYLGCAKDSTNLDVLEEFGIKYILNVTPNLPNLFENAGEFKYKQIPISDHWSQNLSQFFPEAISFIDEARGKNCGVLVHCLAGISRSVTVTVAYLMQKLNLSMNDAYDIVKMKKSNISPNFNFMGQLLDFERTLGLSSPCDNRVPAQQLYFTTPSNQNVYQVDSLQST

[5] = biological target: Voltage-gated potassium channel subunit beta-2 (Rattus norvegicus) (UniProt P62483); experiment: inhibitors of rat Kvbeta2 reductase activity – biochemical, NADPH fluorescence, primary screen (AID 622;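 active means fluorescence slope higher than the sample average by over 3 SD, cut at about -0.22 in these data, passing the limit was not always enough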;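 further: slope of raw intensity against log time taken from 70 to 1610 s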); settings: recombinant KvBeta, 4-cyanobenzaldehyde reduction, at 10 µM, stronger effect = higher value
Chain of Voltage-gated potassium channel subunit beta-2 (Rattus norvegicus) (P62483 whole entry, looked up): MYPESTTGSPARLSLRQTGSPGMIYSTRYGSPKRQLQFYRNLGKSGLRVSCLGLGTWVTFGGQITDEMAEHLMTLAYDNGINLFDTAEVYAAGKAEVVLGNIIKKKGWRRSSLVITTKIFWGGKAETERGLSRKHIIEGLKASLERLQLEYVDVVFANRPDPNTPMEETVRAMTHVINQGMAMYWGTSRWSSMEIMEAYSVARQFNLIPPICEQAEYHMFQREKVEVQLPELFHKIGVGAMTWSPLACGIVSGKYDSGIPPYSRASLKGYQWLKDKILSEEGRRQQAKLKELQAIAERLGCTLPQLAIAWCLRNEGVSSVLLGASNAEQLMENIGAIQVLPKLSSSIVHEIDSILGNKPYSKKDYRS

[6] = biological target: Voltage-gated potassium channel subunit beta-2 (Rattus norvegicus) (UniProt P62483); experiment: enhancers of rat Kvbeta2 NADPH turnover – biochemical, NADPH fluorescence, primary screen (AID 623;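 active means NADPH fluorescence slope more negative than the mean of all samples by about 3 SD, 99.7% confidence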;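 further: fluorescence intensity change per second fitted from 20 to 320 s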); settings: Recombinant KvBeta, NADPH fluorescence decrease slope, 10 min; at 10 µM; stronger effect = lower value
[7] = biological target: Muscarinic acetylcholine receptor M4 (Homo sapiens) (UniProt P08173); experiment: M4-linked GIRK flux change, two-sided – cell-based, HEK293 M4/GIRK, thallium flux, BTC-AM, M4 allosteric agonist project, primary screen (AID 625;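 active means fluorescence slope after compound addition differing from the mean of all tested samples at 99.7% confidence, mostly higher but some lower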;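 further: thallium influx through GIRK channels coupled to M4 in HEK293 cells with BTC-AM dye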); settings: at 10 µM, actives lie on both sides
Chain of Muscarinic acetylcholine receptor M4 (Homo sapiens) (P08173 whole entry, looked up): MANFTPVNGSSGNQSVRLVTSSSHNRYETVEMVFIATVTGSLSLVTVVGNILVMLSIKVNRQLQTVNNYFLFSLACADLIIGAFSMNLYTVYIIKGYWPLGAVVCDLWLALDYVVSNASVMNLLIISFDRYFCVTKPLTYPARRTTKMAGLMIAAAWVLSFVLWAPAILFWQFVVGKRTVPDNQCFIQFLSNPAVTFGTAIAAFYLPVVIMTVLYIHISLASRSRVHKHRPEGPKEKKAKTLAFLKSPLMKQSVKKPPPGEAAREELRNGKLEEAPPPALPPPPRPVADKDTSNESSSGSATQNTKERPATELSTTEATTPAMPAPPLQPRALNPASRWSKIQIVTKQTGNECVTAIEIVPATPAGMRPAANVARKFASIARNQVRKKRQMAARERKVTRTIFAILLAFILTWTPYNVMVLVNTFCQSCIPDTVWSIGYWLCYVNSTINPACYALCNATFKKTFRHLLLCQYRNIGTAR
Outline: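 assay system = HEK293 cells with M4 receptor and GIRK channels | medium = pH 7.3 thallium assay buffer | doses = 10 µM final, single point | timing = cells overnight at 37 °C, BTC-AM loading 1 h, reads 2 min total | signal = BTC-AM fluorescence, 1 Hz kinetic reads | read-out = post-addition slope, 15–24 s, of baseline-normalized fluorescence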

[8] = inhibitors of larval lipid processing in zebrafish, primary screen, whole organism, PED6 fluorescence, gall bladder and intestine (AID 686); settings: Zebrafish larvae PED6 lipid processing, fluorescence scoring; screened at 20 µM (by protocol);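 further: larvae 5 to 7 days old with five fish per well; signal comes from phospholipase A2 cleavage of quenched PED6 carried via bile; overnight exposure to compound and PED6 before scoring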
Outline: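 Also added: quenched phospholipase substrate PED6, 100 nM final, ingested by larvae; System: zebrafish larvae, 5-7 d; Quantity: 5 larvae per well; Compound: 20 µM single dose; Schedule: overnight compound and PED6 incubation; Read-out: visual per-well fluorescence inhibition score; Measured by: By-eye fluorescence microscopy; Medium: E3.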

[9] = loss of swimming-algae plug formation – whole organism, Chlamydomonas reinhardtii, WT vs cilia-less mutant, absorbance, 96-well, primary screen (AID 463189;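 active means inhibition at or above 50% relative to wild type and mutant plate controls; inactive means inhibition below 50%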;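 further: 0% = wild type cc124 cells in DMSO and 100% = ciliumless bld1 mutant cells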); settings: Chlamydomonas reinhardtii gravitaxis, OD600 absorbance, 2 days; at 10 µM; stronger effect = higher value
[10] = measured here: cell density z-score
[11] = measured here: nuclear c-Myc green intensity z-score
[12] = measured here: nuclear pErk red intensity z-score, stronger effect = higher value

Structure (SMILES)	cell count [1]	inhibition [1]	inhibition [2]	nuclei count [2] [%]	z-score [3, 10]	z-score [3, 11]	z-score [3, 12]	inhibition [4]	fluorescence slope [5]	NADPH fluorescence slope [6]	fluorescence slope [7]	outcome [8]	inhibition [9]
CCOC(=O)C1=C(N)N2C(=O)CSC2=C(C(=O)OC)C1	523	1.5% (inactive)	-111% (inactive)	138	0.366	1.6	-1.91	5.42% (inactive)	-0.476 (inactive)	-0.000109 (inactive)	0.00418 (inactive)	inactive	-0.259% (inactive)
Cc1cc(C(=O)O)c(CSc2ncn[nH]2)o1	652	-7.4% (inactive)	-48.6% (inactive)	174	-1.18	1.91	1.7	-5.81% (inactive)	-0.455 (inactive)	-0.000158 (inactive)	0.0045 (inactive)	inactive	-11% (inactive)
CCN(CC)CCN1C(=O)C(O)=C(C(=O)c2cc3ccccc3o2)C1c1cccnc1 (stereo unspecified)	423	-6.8% (inactive)	14.8% (inactive)	163	-0.472	-0.722	-0.061	3.56% (inactive)	-0.431 (inactive)	-0.000135 (inactive)	0.00445 (inactive)	inactive	-8.96% (inactive)
Cn1c(CSc2ncn[nH]2)nc2ccccc21	537	-6.4% (inactive)	-75.5% (inactive)	122	-3.21	1.73	1.28	20.2% (inactive)	-0.49 (inactive)	-0.000116 (inactive)	0.00416 (inactive)	inactive	-14.5% (inactive)
O=C(c1ccccc1)c1cc(-c2ccccc2)on1	589	-3.4% (inactive)	-39.7% (inactive)	118	-0.313	-0.603	0.519	-13.3% (inactive)	-0.41 (inactive)	-7.5e-05 (inactive)	0.00548 (inactive)	inactive	-6.04% (inactive)
COc1cc(S(=O)(=O)N2CCN(c3ccc(F)cc3)CC2)ccc1Cl	609	-2.2% (inactive)	-32.9% (inactive)	124	-0.486	-0.838	0.956	-7.67% (inactive)	-0.449 (inactive)	-4.1e-05 (inactive)	0.00423 (inactive)	inactive	-4.27% (inactive)
CCCCC(=O)c1c(C)cc(C)[nH]c1=O	721	-6.7% (inactive)	-99.5% (inactive)	191	0.203	0.876	0.0182	3.97% (inactive)	-0.482 (inactive)	-7.1e-05 (inactive)	0.00582 (inactive)	inactive	0.273% (inactive)
COc1ccc(C2CC(c3ccccc3)Nc3nc(N)nn32)cc1 (stereo unspecified)	377	4.8% (inactive)	-29.3% (inactive)	110	-1.01	-0.362	-0.446	1.48% (inactive)	-0.495 (inactive)	-1.6e-05 (inactive)	0.00558 (inactive)	inactive	-15% (inactive)
Cc1ccc(S(=O)(=O)N(CC(O)CN2CCOCC2)c2cc(Cl)ccc2Cl)cc1 (stereo unspecified)	597	-2.7% (inactive)	-35% (inactive)	112	-0.865	1.14	0.263	7.42% (inactive)	-0.403 (inactive)	-2.9e-05 (inactive)	0.00509 (inactive)	inactive	-2.19% (inactive)
COc1ccc(-c2nn(C)c(=O)c3ccccc23)cc1NS(C)(=O)=O	373	-6.1% (inactive)	-7.8% (inactive)	104	-0.517	0.9	-0.714	11.9% (inactive)	-0.509 (inactive)	1.7e-05 (inactive)	0.00473 (inactive)	inactive	-10.8% (inactive)
COc1ccc(C2CC(c3ccc(C)cc3)Nc3nc(N)nn32)cc1 (stereo unspecified)	390	2.2% (inactive)	-104% (inactive)	145	-0.765	2.44	-0.827	9.82% (inactive)	-0.447 (inactive)	-7.3e-05 (inactive)	0.00548 (inactive)	inactive	-10.9% (inactive)
Cc1cc(=O)oc(C)c1C(=O)NC12CC3CC(CC(C3)C1)C2	739	-12.2% (inactive)	-66.8% (inactive)	166	-0.0351	0.102	0.73	-6.48% (inactive)	-0.455 (inactive)	-5.7e-05 (inactive)	0.00545 (inactive)	inactive	6.04% (inactive)
